Eleven compounds from ChEMBL document CHEMBL2321692, “De novo fragment design: a medicinal chemistry approach to fragment-based lead generation” (J Med Chem, 2013) can be followed below.

Assay [1] in a line: Binding affinity to HCV NS5B570n-BK expressed in Escherichia coli by surface plasma resonance assay. Type of assay: cell-free, Hepatitis C virus (isolate BK). The method, boiled down: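 Kinetic dissociation constant (K_D) measured against genotype 1b NS5B polymerase, BK strain, by surface plasmon resonance.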
The next assay concerns Hepatitis C virus. The assay is described as follows: Inhibition of HCV NS5B570n-Con1 expressed in Escherichia coli assessed as radiolabeled nucleotide monophosphate incorporation into acid-insoluble RNA products after 2 hrs by scintillation counting analysis. More on the design: species or system Hepacivirus hominis. The conditions noted are these: Con1, 2 h. The method, boiled down:
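IC₅₀ in the NS5B polymerase enzyme assay using genotype 1b NS5B, Con1 strain.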

Assay [2] in a line: Inhibition of HCV NS5B570n-BK expressed in Escherichia coli assessed as radiolabeled nucleotide monophosphate incorporation into acid-insoluble RNA products after 2 hrs by scintillation counting analysis. More on the design: species or system Hepatitis C virus (isolate BK).

By Kd is commonly meant the constant that tells how readily two partners part at equilibrium. Read a high Kd as a looser complex. What is called IC50 is the concentration that inhibits the measured activity by half. `CC(C)(C)c1cccc(-c2ccc[nH]c2=O)c1`: the Kd in assay [1] stood at 5.8 µM. For the same compound, the half-inhibitory concentration (IC50) in the assay with Hepatitis C virus is 4 µM.

Consider `O=C1CNC(=O)N1Cc1ccc(Cl)c(Cl)c1`, for which, in the assay on Hepatitis C virus, the IC50 is > 1000 µM.

In the case of `CC1NC(=O)N(Cc2ccc(C(C)(C)C)cc2)C1=O` (configuration not stated), in assay [1], binding was put at a Kd of 144 µM. The IC50 with Hepatitis C virus amounted to 220 µM.

As to `Cc1ccccc1Oc1cccc(-c2ccc[nH]c2=O)c1`, in the assay on Hepatitis C virus, the IC50 is 80 µM.

Consider `CC(C)(C)c1ccc(CN2C(=O)CNC2=O)cc1`, for which the affinity in assay [1], expressed as Kd, was 400 µM. Moreover, the IC50 in the assay on Hepatitis C virus turned out to be 364 µM.

`CC(C)(C)c1ccc(Cc2ccc[nH]c2=O)cc1`: the IC50 in the assay on Hepatitis C virus was 431 µM.

In assay [1], `CC(C)C1NC(=O)N(Cc2ccc(C(C)(C)C)cc2)C1=O` (configuration not stated) returned a Kd of 18 µM. Besides, the IC50 in the assay on Hepatitis C virus is 21 µM.

Take `c1ccc(NNc2ncnc3[nH]ncc23)cc1`: the IC50 in assay [2] came out at 130 µM. In assay [1], this compound registered a Kd of 78 µM.

With `COc1ccc(-c2ccc[nH]c2=O)cc1C(C)(C)C`, in assay [1], the affinity, expressed as Kd, was 0.57 µM. That is a sub-micromolar value.

Consider `O=C1CNC(=O)N1Cc1ccccc1`, for which the IC50 in the assay with Hepatitis C virus was > 1000 µM.

Regarding `CCC1NC(=O)N(Cc2ccc(C(C)(C)C)cc2)C1=O` (configuration not stated), in assay [1], binding was put at a Kd of 93 µM. Moreover, the half-maximal inhibitory concentration (IC50) in the assay on Hepatitis C virus stood at 108 µM.
